Laboratory results reported in ChEMBL document CHEMBL1131335, “Modulation of receptor and receptor subtype affinities using diastereomeric and enantiomeric monosaccharide scaffolds as a means to structural and biological diversity. A new route to ether synthesis” (J Med Chem, 1998).
pIC50, pKi: −log10 of the molar value.

Columns and labels:
Substance-P receptor [1] = target: T1, Substance-P receptor (Homo sapiens, UniProt P25103); assay: Binding affinity was measured for Tachykinin receptor 1; Did not bind
T1 sequence (P25103 whole entry): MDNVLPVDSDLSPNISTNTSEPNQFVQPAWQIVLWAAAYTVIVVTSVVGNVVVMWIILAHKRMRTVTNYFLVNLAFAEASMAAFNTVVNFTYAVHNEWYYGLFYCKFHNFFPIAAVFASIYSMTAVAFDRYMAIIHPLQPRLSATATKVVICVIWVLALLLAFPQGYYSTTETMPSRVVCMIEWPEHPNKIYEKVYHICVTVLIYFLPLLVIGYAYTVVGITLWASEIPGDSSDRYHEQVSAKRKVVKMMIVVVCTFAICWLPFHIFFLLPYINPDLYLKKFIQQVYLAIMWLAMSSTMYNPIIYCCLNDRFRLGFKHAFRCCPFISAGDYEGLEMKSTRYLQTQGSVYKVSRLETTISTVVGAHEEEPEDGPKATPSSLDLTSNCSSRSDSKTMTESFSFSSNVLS

Somatostatin receptor = assay: Binding affinity was measured for SRIF receptor on AtT-20 mouse pituitary cells; type: cell-based; details: pituitary gland cell
Substance-P receptor [2] = target: T1, Substance-P receptor; assay: Binding affinity was measured for Tachykinin receptor 1
[3] = target: Somatostatin receptor type 2 (Homo sapiens, UniProt P30874); assay: Binding affinity for human receptor subtype hSSTR2
Somatostatin receptor type 2, sequence (P30874 whole entry): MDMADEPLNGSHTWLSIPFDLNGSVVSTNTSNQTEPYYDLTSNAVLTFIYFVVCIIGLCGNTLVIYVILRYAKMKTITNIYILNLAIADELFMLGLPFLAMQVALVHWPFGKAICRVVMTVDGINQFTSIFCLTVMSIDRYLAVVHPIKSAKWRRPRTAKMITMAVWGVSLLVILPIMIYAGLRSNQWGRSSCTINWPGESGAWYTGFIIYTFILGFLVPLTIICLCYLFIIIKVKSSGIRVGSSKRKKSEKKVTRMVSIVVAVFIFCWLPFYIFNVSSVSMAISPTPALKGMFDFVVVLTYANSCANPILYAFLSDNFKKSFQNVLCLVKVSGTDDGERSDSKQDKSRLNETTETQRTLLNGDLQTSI
Method in brief: (§1)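 Radioligand competition on membranes from CHO-K1 cells expressing hSSTR1–5, in 50 mM Tris-HCl pH 7.8 with 1 mM EGTA, 5 mM MgCl2 and protease inhibitors (leupeptin, pepstatin, bacitracin, aprotinin). Compounds ran 0.01–10,000 nM as seven-point full-log titrations, in triplicate, in at least two separate experiments. Incubation was 45 min at room temperature, then filtration onto PEI-pretreated GF/C filters and scintillation counting.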

[4] = target: Somatostatin receptor type 4 (Homo sapiens, UniProt P31391); assay: Binding affinity for human receptor subtype hSSTR4.
Somatostatin receptor type 4, sequence (P31391 whole entry): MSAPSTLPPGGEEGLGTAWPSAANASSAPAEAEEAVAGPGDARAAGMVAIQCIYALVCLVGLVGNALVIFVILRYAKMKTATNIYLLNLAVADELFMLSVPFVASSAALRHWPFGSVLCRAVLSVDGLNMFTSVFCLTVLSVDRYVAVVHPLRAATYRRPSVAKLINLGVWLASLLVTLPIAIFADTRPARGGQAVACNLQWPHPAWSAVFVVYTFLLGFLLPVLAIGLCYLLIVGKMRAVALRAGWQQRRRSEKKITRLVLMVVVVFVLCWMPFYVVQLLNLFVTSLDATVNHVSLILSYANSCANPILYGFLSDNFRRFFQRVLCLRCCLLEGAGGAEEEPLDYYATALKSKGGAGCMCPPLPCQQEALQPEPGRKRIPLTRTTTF
Method in brief: as §1, with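 “aprotinin). Tracer was [125I-Tyr11]SRIF-14 at 0.1 nM final.” for “aprotinin).”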

[5] = target: Somatostatin receptor type 3 (Homo sapiens, UniProt P32745); assay: Binding affinity for human receptor subtype hSSTR3.
Somatostatin receptor type 3, sequence (P32745 whole entry): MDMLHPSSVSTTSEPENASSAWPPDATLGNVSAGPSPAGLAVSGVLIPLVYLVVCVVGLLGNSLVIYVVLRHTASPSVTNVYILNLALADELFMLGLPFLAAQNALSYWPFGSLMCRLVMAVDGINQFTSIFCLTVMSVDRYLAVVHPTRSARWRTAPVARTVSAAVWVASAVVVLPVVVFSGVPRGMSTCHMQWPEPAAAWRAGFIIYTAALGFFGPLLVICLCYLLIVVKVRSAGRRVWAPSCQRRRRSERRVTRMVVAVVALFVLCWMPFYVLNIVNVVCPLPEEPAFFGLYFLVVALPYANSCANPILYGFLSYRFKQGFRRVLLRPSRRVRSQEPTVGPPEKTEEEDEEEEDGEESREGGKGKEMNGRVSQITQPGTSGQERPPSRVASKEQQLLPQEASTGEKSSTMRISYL
Method in brief: as §1, with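 “aprotinin). Tracer was [125I-Tyr11]SRIF-14 at 0.1 nM final.” for “aprotinin).”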

[6] = target: Somatostatin receptor type 1 (Homo sapiens, UniProt P30872); assay: Binding affinity for human receptor subtype hSSTR1; method in brief: as §1
Somatostatin receptor type 1, sequence (P30872 whole entry): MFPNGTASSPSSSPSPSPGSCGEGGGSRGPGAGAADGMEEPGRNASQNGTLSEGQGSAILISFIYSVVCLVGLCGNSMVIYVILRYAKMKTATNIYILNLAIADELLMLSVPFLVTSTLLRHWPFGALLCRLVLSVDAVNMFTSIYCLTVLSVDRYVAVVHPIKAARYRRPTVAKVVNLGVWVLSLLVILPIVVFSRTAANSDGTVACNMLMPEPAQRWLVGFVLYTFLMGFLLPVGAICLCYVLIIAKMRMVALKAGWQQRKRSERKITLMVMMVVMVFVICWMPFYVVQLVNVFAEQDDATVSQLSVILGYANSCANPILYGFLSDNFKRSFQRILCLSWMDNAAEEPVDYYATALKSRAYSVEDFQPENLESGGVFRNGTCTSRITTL

[7] = target: T2, Somatostatin receptor type 5 (Homo sapiens, UniProt P35346); assay: Binding affinity for human receptor subtype hSSTR5.; method in brief: as §1
T2 sequence (P35346 whole entry): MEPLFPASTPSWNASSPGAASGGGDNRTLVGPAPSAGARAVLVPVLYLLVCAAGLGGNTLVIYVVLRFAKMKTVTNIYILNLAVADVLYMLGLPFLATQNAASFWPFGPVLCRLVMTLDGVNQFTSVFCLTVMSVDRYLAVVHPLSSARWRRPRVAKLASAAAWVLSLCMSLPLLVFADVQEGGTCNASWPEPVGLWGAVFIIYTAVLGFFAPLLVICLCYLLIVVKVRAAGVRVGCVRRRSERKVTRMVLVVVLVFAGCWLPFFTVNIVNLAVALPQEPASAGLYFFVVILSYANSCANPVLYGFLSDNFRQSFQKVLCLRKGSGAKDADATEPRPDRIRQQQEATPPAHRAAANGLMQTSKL

[8] = target: T2, Somatostatin receptor type 5; assay: Binding affinity for human receptor subtype hSSTR5.; Did not bind
Method in brief: as §1, with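 “aprotinin). Tracer was [125I-Tyr11]SRIF-14 at 0.1 nM final.” for “aprotinin).”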

SMILES: CC(=O)NCCCCCOC[C@H]1O[C@@H](OCCc2c[nH]c3ccccc23)[C@H](OCc2ccc3ccccc3c2)[C@@H](OCc2ccccc2)[C@@H]1OCc1ccccc1
- IC50 (Substance-P receptor [1]): Not Active

SMILES: NCCCCCOC[C@H]1O[C@@H](OCCc2c[nH]c3ccccc23)[C@H](OCc2ccccc2)C[C@@H]1OCc1ccccc1
- IC50 (Somatostatin receptor): 8400 nM

SMILES: CC(=O)NCCCCCOC[C@H]1O[C@@H](OCCc2c[nH]c3ccccc23)[C@H](OCc2ccc(F)cc2)[C@@H](OCc2ccccc2)[C@@H]1OCc1ccccc1
- pIC50 (Substance-P receptor [2]): 6.68

SMILES: OCCCCCNC[C@H]1O[C@@H](OCCc2c[nH]c3ccccc23)[C@H](OCc2ccccc2)[C@@H](OCc2ccccc2)[C@@H]1OCc1ccccc1
- IC50 (Somatostatin receptor): 14000 nM

SMILES: NCCCCCNC[C@H]1O[C@@H](OCCc2c[nH]c3ccccc23)[C@H](OCc2ccccc2)[C@@H](OCc2ccccc2)[C@@H]1OCc1ccccc1
- pKi [3]: 6.22
- pKi [4]: 6.30
- pKi [5]: 6.22
- IC50 (Somatostatin receptor): 13000 nM
- pKi [6]: 5.68
- pKi [7]: 5.89

SMILES: Fc1ccc(COC[C@H]2O[C@@H](OCCc3c[nH]c4ccccc34)[C@H](OCc3ccc4ccccc4c3)[C@@H](OCc3ccccc3)[C@@H]2OCc2ccccc2)cc1
- IC50 (Substance-P receptor [1]): Not Active

SMILES: Fc1ccc(CO[C@H]2[C@H](OCCc3c[nH]c4ccccc34)O[C@H](COCc3ccc4ccccc4c3)[C@@H](OCc3ccccc3)[C@@H]2OCc2ccccc2)cc1
- IC50 (Substance-P receptor [1]): Not Active

SMILES: NCCCCCCOC[C@H]1O[C@@H](OCCc2c[nH]c3ccccc23)[C@H](OCc2ccccc2)C[C@@H]1OCc1ccccc1
- IC50 (Somatostatin receptor): 7000 nM

SMILES: NCCCCCOC[C@@H]1O[C@H](OCCc2c[nH]c3ccccc23)[C@H](OCc2c[nH]cn2)[C@H](OCc2ccccc2)[C@H]1OCc1ccccc1
- Ki [8]: Not Active

SMILES: Fc1ccc(OC[C@H]2O[C@@H](OCCc3c[nH]c4ccccc34)[C@H](OCc3ccc4ccccc4c3)[C@@H](OCc3ccccc3)[C@@H]2OCc2ccccc2)cc1
- IC50 (Substance-P receptor [1]): Not Active

SMILES: NCCCCCOC[C@H]1O[C@@H](CCc2c[nH]c3ccccc23)[C@H](OCc2ccccc2)[C@@H](OCc2ccccc2)[C@@H]1OCc1ccccc1
- IC50 (Somatostatin receptor): 22000 nM

SMILES: NCCCCCOC[C@H]1O[C@@H](OCCc2c[nH]c3ccccc23)[C@H](OCc2c[nH]cn2)C[C@@H]1OCc1ccccc1
- IC50 (Somatostatin receptor): 4100 nM

SMILES: CO[C@@H]1O[C@H](COCCCCCN)[C@@H](OCc2ccccc2)[C@H](OCc2c[nH]cn2)[C@H]1OCc1ccccc1
- IC50 (Somatostatin receptor): 5600 nM

SMILES: CO[C@@H]1O[C@H](COCCCCCN)[C@@H](OCc2ccccc2)[C@H](OCc2ccccc2)[C@H]1OCc1ccccc1
- IC50 (Somatostatin receptor): 5900 nM

SMILES: OCCCCCCNC[C@H]1O[C@@H](OCCc2c[nH]c3ccccc23)[C@H](OCc2ccccc2)C[C@@H]1OCc1ccccc1
- IC50 (Somatostatin receptor): 5100 nM

SMILES: C[C@@H](O)[C@@H]1NC(=O)[C@H](Cc2ccc(F)cc2)NC(=O)[C@@H](Cc2c[nH]c3ccccc23)NC(=O)[C@H](Cc2ccc3ccccc3c2)NC(=O)[C@@H]2CCCN2C(=O)[C@H](Cc2ccccc2)NC1=O
- pIC50 (Substance-P receptor [2]): 7.19
